The source made the active and inactive calls. The rule behind the calls is not given here.
Key:
[1] = system: Respiratory syncytial virus; assay: Antiviral activity against RSV infected in human cervix carcinoma cells assessed as inhibition of virus-induced cytopathic effect at 0.32 to 100 uM; assay type: functional, organism-based
How it was run: (§1)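 Confluent cell cultures were infected with 100 CCID50 of virus in the presence of test compound at 100, 40, 8, 1.6 and 0.32 μM. Cytopathic effect was scored once it was complete in untreated infected controls.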

[2] = system: Coxsackievirus B4; assay: Antiviral activity against Coxsackievirus B4 infected in human cervix carcinoma cells assessed as inhibition of virus-induced cytopathic effect at 0.32 to 100 uM; assay type: functional, organism-based; how it was run: as §1
[3] = system: L1210; assay: Cytostatic activity against mouse L1210 cells after 2 days by coulter counter analysis; assay type: functional, cell-based; details: L1210, 48 h
How it was run: (§2)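 300,000–500,000 cells/ml mixed 1:1 with compound dilutions and incubated at 37 °C for 2 days (L1210) or 3 days (CEM, HeLa). Cell number counted with a Coulter counter; HeLa trypsinized before counting.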

[4] = system: CCRF-CEM; assay: Cytostatic activity against human CEM cells after 3 days by coulter counter analysis; assay type: functional, cell-based; details: 72 h; how it was run: as §2
[5] = system: HeLa; assay: Cytostatic activity against human HeLa cells after 3 days by coulter counter analysis; assay type: functional, cell-based; details: 72 h; how it was run: as §2
[6] = system: HCT-116; assay: Cytostatic activity against human HCT116 cells after 72 hrs by MTT assay; assay type: functional, cell-based; details: HCT-116, 72 h
How it was run: (§3)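 Monolayers in DMEM with 10% FBS, 2 mM L-glutamine and penicillin/streptomycin, 37 °C, 5% CO2. Seeded at 1–3 × 10^4 cells/ml, then compound added in tenfold dilutions (10⁻⁸–10⁻⁴ M) for 72 h. MTT read at 570 nm; percent growth taken against time-zero and untreated controls. IC50 by linear regression; quadruplicate, at least two experiments.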

[7] = system: MCF7; assay: Cytostatic activity against human MCF7 cells after 72 hrs by MTT assay; assay type: functional, cell-based; details: MCF7, 72 h; how it was run: as §3
[8] = system: NCI-H460; assay: Cytostatic activity against human NCI-H460 cells after 72 hrs by MTT assay; assay type: functional, cell-based; details: NCI-H460, 72 h; how it was run: as §3
[9] = system: Human alphaherpesvirus 1; assay: Antiviral activity against HSV1 KOS infected in human lung fibroblast assessed as inhibition of virus-induced cytopathic effect at 0.32 to 100 uM; assay type: functional, organism-based; how it was run: as §1
[10] = system: Human alphaherpesvirus 2; assay: Antiviral activity against HSV2 G infected in human lung fibroblast assessed as inhibition of virus-induced cytopathic effect at 0.32 to 100 uM; assay type: functional, organism-based; details: strain G; how it was run: as §1
[11] = system: Vaccinia virus; assay: Antiviral activity against Vaccinia virus infected in human lung fibroblast assessed as inhibition of virus-induced cytopathic effect at 0.32 to 100 uM; assay type: functional, organism-based; details: Orthopoxvirus vaccinia
[12] = system: Vesicular stomatitis virus; assay: Antiviral activity against VSV infected in human lung fibroblast assessed as inhibition of virus-induced cytopathic effect at 0.32 to 100 uM; assay type: functional, organism-based
[13] = system: Human respirovirus 3; assay: Antiviral activity against Parainfluenza virus 3 infected in african green monkey Vero cells assessed as inhibition of virus-induced cytopathic effect at 0.32 to 100 uM; assay type: functional, organism-based; how it was run: as §1
[14] = system: Mammalian orthoreovirus 1; assay: Antiviral activity against Reovirus-1 infected in african green monkey Vero cells assessed as inhibition of virus-induced cytopathic effect at 0.32 to 100 uM; assay type: functional, organism-based; how it was run: as §1
[15] = system: Sindbis virus; assay: Antiviral activity against Sindbis virus infected in african green monkey Vero cells assessed as inhibition of virus-induced cytopathic effect at 0.32 to 100 uM; assay type: functional, organism-based; how it was run: as §1
[16] = system: Coxsackievirus B4; assay: Antiviral activity against Coxsackievirus B4 infected in african green monkey Vero cells assessed as inhibition of virus-induced cytopathic effect at 0.32 to 100 uM; assay type: functional, organism-based; how it was run: as §1
[17] = system: Punta Toro virus; assay: Antiviral activity against Punta Toro virus infected in african green monkey Vero cells assessed as inhibition of virus-induced cytopathic effect at 0.32 to 100 uM; assay type: functional, organism-based; how it was run: as §1
[18] = system: Vesicular stomatitis virus; assay: Antiviral activity against Vesicular stomatitis virus infected in human cervix carcinoma cells assessed as inhibition of virus-induced cytopathic effect at 0.32 to 100 uM; assay type: functional, organism-based
How it was run: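 Confluent human cervix carcinoma (HeLa) cultures received 100 CCID50 of VSV together with the compound at 100, 40, 8, 1.6 or 0.32 μM. Cytopathicity was read at the point of full CPE in infected, untreated control wells.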

[19] = system: Felid alphaherpesvirus 1; assay: Antiviral activity against Feline herpesvirus infected in feline CRFK cells assessed as inhibition of virus-induced cytopathic effect at 0.32 to 100 uM; assay type: functional, organism-based; how it was run: as §1
[20] = system: Feline coronavirus; assay: Antiviral activity against Feline coronavirus infected in feline CRFK cells assessed as inhibition of virus-induced cytopathic effect at 0.32 to 100 uM; assay type: functional, organism-based; how it was run: as §1
[21] = system: Influenza A virus; assay: Antiviral activity against Influenza A virus H1N1 infected in MDCK cells assessed as inhibition of virus-induced cytopathic effect at 0.32 to 100 uM; assay type: functional, organism-based
How it was run: (§4)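 Confluent MDCK monolayers were infected in the presence of the compound at 100, 40, 8, 1.6 and 0.32 μM. Viral cytopathicity was scored once it was complete in untreated infected control cultures.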

[22] = system: Influenza A virus; assay: Antiviral activity against Influenza A virus H3N2 infected in MDCK cells assessed as inhibition of virus-induced cytopathic effect at 0.32 to 100 uM; assay type: functional, organism-based; how it was run: as §4
[23] = system: Influenza B virus; assay: Antiviral activity against Influenza B virus infected in MDCK cells assessed as inhibition of virus-induced cytopathic effect at 0.32 to 100 uM; assay type: functional, organism-based; how it was run: as §4
[24] = system: Human immunodeficiency virus 1; assay: Antiviral activity against HIV1 3B infected in human CEM cells assessed as inhibition of virus-induced CEM giant cell formation at 0.32 to 100 uM after 4 days; assay type: functional, organism-based; details: CCRF-CEM
How it was run: (§5)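 CEM cells (~3 × 10^5 cells/cm³) exposed to 100 CCID50/ml of virus and seeded into wells holding compound dilutions. Incubated 4 days at 37 °C, then giant cell formation examined microscopically.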

[25] = system: Human immunodeficiency virus 2; assay: Antiviral activity against HIV2 ROD infected in human CEM cells assessed as inhibition of virus-induced CEM giant cell formation at 0.32 to 100 uM after 4 days; assay type: functional, organism-based; details: ISOLATE ROD, CCRF-CEM; how it was run: as §5
[26] = system: Radical scavenging activity; assay: Antioxidant activity assessed as DPPH free radical scavenging activity at 100 uM after 20 mins by spectrophotometric analysis; assay type: functional
How it was run: (§6)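 0.05 mM DPPH in absolute ethanol mixed with an equal volume of compound in DMSO (final 100 μM). Shaken and left 20 or 60 min, then absorbance read at 517 nm and percent activity calculated. Three replicates, averaged.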

[27] = system: Radical scavenging activity; assay: Antioxidant activity assessed as DPPH free radical scavenging activity at 100 uM after 60 mins by spectrophotometric analysis; assay type: functional; how it was run: as §6
[28] = Antioxidant activity assessed as inhibition of AAPH-induced linoleic acid lipid peroxidation by measuring conjugated diene hydroperoxide level; assay type: functional; design: concentration or dose not given beside the values; details: dose or concentration not given here
How it was run: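 Linoleic acid sodium salt (10 μL of 16 mM) in 0.05 M phosphate buffer pH 7.4 at 37 °C. Oxidation started under air with 50 μL of 40 mM AAPH. Conjugated diene hydroperoxide formation followed as absorbance rise at 234 nm; control contains the same DMSO level. At least triplicate.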

[29] = system: Glycine max; assay: Inhibition of soybean LOX assessed as conversion of sodium linoleate to 13- hydroperoxylinoleic acid at 100 uM

Row | Compound | inhibition [1] | inhibition [2] | IC50 [3] [µM] | IC50 [4] [µM] | IC50 [5] [µM] | IC50 [6] [µM] | IC50 [7] [µM] | IC50 [8] [µM] | inhibition [9] | inhibition [10] | inhibition [11] | inhibition [12] | inhibition [13] | inhibition [14] | inhibition [15] | inhibition [16] | inhibition [17] | inhibition [18] | inhibition [19] | inhibition [20] | also measured
1 | O=C(NNC(=O)n1nnc2ccccc21)NOCc1ccccc1 | inactive | inactive | > 250 | > 250 | > 250 | > 100 | > 100 | > 100 | inactive | inactive | inactive | inactive | inactive | inactive | inactive | inactive | inactive | inactive | inactive | inactive | inhibition [21]: inactive; inhibition [22]: inactive; inhibition [23]: inactive; inhibition [24]: inactive; inhibition [25]: inactive; Activity [26]: 85%; Activity [27]: 85%; inhibition [28]: 31%; inhibition [29]: inactive
2 | CC(C(=O)NNC(=O)NNC(=O)NO)c1cccc(Cc2ccccc2)c1 (stereo unspecified) | inactive | inactive | > 250 | > 250 | ≥ 250 | > 100 | > 100 | > 100 | inactive | inactive | inactive | inactive | inactive | inactive | inactive | inactive | inactive | inactive | inactive | inactive | inhibition [21]: inactive; inhibition [22]: inactive; inhibition [23]: inactive; inhibition [24]: inactive; inhibition [25]: inactive; Activity [26]: 28%; Activity [27]: 53%; inhibition [28]: 28%; inhibition [29]: 1%
3 | CC(C(=O)NNC(=O)NO)c1cccc(Cc2ccccc2)c1 (stereo unspecified) | inactive | inactive | 113 | 155 | 176 | > 100 | > 100 | > 100 | inactive | inactive | inactive | inactive | inactive | inactive | inactive | inactive | inactive | inactive | inactive | inactive | inhibition [21]: inactive; inhibition [22]: inactive; inhibition [23]: inactive; inhibition [24]: inactive; inhibition [25]: inactive; Activity [26]: 36%; Activity [27]: 59%; inhibition [28]: 8%; inhibition [29]: 8%
4 | CC(C)Cc1ccc(C(C)C(=O)NNC(=O)NNC(=O)NO)cc1 (stereo unspecified) | inactive | inactive | > 250 | > 250 | > 250 | > 100 | > 100 | > 100 | inactive | inactive | inactive | inactive | inactive | inactive | inactive | inactive | inactive | inactive | inactive | inactive | inhibition [21]: inactive; inhibition [22]: inactive; inhibition [23]: inactive; inhibition [24]: inactive; inhibition [25]: inactive; Activity [26]: 24%; Activity [27]: 46%; inhibition [28]: 15%; inhibition [29]: inactive

From ChEMBL document CHEMBL2010803, “Novel NSAID 1-acyl-4-cycloalkyl/arylsemicarbazides and 1-acyl-5-benzyloxy/hydroxy carbamoylcarbazides as potential anticancer agents and antioxidants” (Eur J Med Chem, 2012)
